# Active and inactive are the calls of the source. No cut-off for these calls is given here.
# Key:
# [1] = target: Phosphatidylinositol 3-kinase catalytic subunit type 3 (Homo sapiens, UniProt Q8NEB9); test: Inhibition of PIK3C3 in human HeLa cells lysate at 2 uM pre incubated for 15 mins followed by ATP acyl phosphate probe addition and measured after 10 mins by LC-MS/MS analysis relative to control; assay type: subcellular; details: time 25.0 min
# [2] = target: Mixed lineage kinase domain-like protein (Homo sapiens, UniProt Q8NB16); test: Inhibition of MLKL in human HeLa cells lysate pre incubated for 15 mins followed by ADP acyl phosphate probe addition and measured after 10 mins by LC-MS/MS analysis; assay type: subcellular
# [3] = target: Cyclin-dependent kinase 2 (Homo sapiens, UniProt P24941); test: Inhibition of CDK2 in human HeLa cells lysate at 50 uM pre incubated for 15 mins followed by ADP acyl phosphate probe addition and measured after 10 mins by LC-MS/MS analysis relative to control; assay type: subcellular; details: time 25.0 min
# Method in brief: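 KiNativ profiling in HeLa lysate (5 mg/mL total protein). Lysate incubated 15 min with inhibitor at 50, 10, 2, 0.8 or 0 μM. ATP or ADP acylphosphate probe then added (5 μM final) and reacted 10 min. Reaction stopped with urea and analysed by targeted MS, using up to four fragment ions per kinase peptide-probe conjugate. % inhibition taken against untreated lysate. Run in duplicate.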
# [4] = target: T1, Serine/threonine-protein kinase ULK3 (Homo sapiens) (UniProt Q6PHR2); test: Inhibition of ULK3 in human HeLa cells lysate at 50 uM pre incubated for 15 mins followed by ADP acyl phosphate probe addition and measured after 10 mins by LC-MS/MS analysis relative to control; assay type: subcellular; details: time 25.0 min
# T1 sequence (whole entry): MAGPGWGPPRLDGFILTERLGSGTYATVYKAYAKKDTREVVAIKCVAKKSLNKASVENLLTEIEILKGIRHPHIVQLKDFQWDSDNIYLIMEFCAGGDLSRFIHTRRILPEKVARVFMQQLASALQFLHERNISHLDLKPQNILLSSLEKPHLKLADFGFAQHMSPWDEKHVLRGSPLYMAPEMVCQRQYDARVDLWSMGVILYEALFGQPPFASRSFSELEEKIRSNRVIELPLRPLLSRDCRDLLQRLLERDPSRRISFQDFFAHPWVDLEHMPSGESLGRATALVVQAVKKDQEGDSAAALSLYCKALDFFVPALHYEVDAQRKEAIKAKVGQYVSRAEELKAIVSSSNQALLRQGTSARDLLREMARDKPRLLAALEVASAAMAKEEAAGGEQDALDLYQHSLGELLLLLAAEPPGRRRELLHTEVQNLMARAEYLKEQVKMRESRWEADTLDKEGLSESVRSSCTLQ
# [5] = target: Macrophage-stimulating protein receptor (Homo sapiens, UniProt Q04912); test: Inhibition of RON in human HeLa cells lysate at 50 uM pre incubated for 15 mins followed by ADP acyl phosphate probe addition and measured after 10 mins by LC-MS/MS analysis relative to control; assay type: subcellular; details: time 25.0 min
# [6] = Inhibition of MSK1/2 in human HeLa cells lysate at 50 uM pre incubated for 15 mins followed by ADP acyl phosphate probe addition and measured after 10 mins by LC-MS/MS analysis relative to control; details: 25 min, condition cancer
# [7] = target: Serine/threonine-protein kinase MARK2 (Homo sapiens, UniProt Q7KZI7); test: Inhibition of MARK2 in human HeLa cells lysate pre incubated for 15 mins followed by ADP acyl phosphate probe addition and measured after 10 mins by LC-MS/MS analysis; assay type: subcellular
# [8] = target: Dual specificity mitogen-activated protein kinase kinase 4 (Homo sapiens, UniProt P45985); test: Inhibition of MAP2K4 in human HeLa cells lysate pre incubated for 15 mins followed by ADP acyl phosphate probe addition and measured after 10 mins by LC-MS/MS analysis; assay type: subcellular
# [9] = target: T2, Aurora kinase A (Homo sapiens) (UniProt O14965); test: Inhibition of AurA in human HeLa cells lysate at 2 uM pre incubated for 15 mins followed by ATP acyl phosphate probe addition and measured after 10 mins by LC-MS/MS analysis relative to control; assay type: subcellular; details: time 25.0 min
# T2 sequence (whole entry): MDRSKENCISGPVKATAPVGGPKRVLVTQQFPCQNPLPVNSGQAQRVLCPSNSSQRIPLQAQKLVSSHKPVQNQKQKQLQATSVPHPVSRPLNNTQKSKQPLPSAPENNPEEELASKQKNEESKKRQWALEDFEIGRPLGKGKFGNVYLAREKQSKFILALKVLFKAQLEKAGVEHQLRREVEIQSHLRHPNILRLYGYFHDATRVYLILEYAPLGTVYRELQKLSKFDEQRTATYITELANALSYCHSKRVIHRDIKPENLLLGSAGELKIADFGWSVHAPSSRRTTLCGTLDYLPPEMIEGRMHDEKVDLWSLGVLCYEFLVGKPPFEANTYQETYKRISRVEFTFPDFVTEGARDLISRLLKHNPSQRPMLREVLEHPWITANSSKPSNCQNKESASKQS
# Method in brief: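 KiNativ-type profiling in HeLa lysate (5 mg/mL total protein). Lysate preincubated 15 min with inhibitor at 50, 10, 2, 0.8 or 0 μM, then ATP or ADP acylphosphate probe added (5 μM final) for 10 min. Reaction stopped with urea and analysed by targeted MS, using up to four fragment ions per kinase peptide-probe conjugate. % inhibition calculated against untreated lysate. Duplicate reactions.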
# Lewis lung carcinoma = test: Antitumor activity against mouse LL2 cells transfected with Ad-BMK1 allografted in C57Bl/6 mouse assessed as reduction tumor growth at 50 mg/kg, ip administered on day 7 post implantation measured after 17 days; assay type: functional, organism-based; details: time 10.0 day
# Method in brief: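 LL/2 cells (1×10^6) were injected s.c. into C57Bl/6 mice; 6 per group. Ad-EV or Ad-BMK1(AEF) was given intratumorally on days 7, 11, 15 and 19. Drug was dosed at 50 mg/kg i.p. twice daily from day 8 to day 20; control groups received carrier solution.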
# [10] = test system: Tyrosine-protein kinase ABL1 (Homo sapiens), P00519 [F317I]; test: Inhibition of ABL1 F317I mutant (unknown origin) assessed as remaining activity at 10 uM by ATP-competition binding assay relative to control
# [11] = target: Serine/threonine-protein kinase 38 (Homo sapiens, UniProt Q15208); test: Inhibition of NDR1 in human HeLa cells lysate at 2 uM pre incubated for 15 mins followed by ATP acyl phosphate probe addition and measured after 10 mins by LC-MS/MS analysis relative to control; assay type: subcellular; details: time 25.0 min
# [12] = target: Phosphatidylinositol 4-kinase alpha (Homo sapiens, UniProt P42356); test: Inhibition of PIK4CA in human HeLa cells lysate at 10 uM pre incubated for 15 mins followed by ATP acyl phosphate probe addition and measured after 10 mins by LC-MS/MS analysis relative to control; assay type: subcellular; details: time 25.0 min
# Activated CDC42 kinase 1 = Activated CDC42 kinase 1 (Homo sapiens, UniProt Q07912); test: Inhibition of ACK1 in human HeLa cells lysate at 10 uM pre incubated for 15 mins followed by ADP acyl phosphate probe addition and measured after 10 mins by LC-MS/MS analysis relative to control; assay type: subcellular; details: time 25.0 min
# Method in brief: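 HeLa cell lysates (5 mg/mL total protein) were preincubated with inhibitor at 0, 0.8, 2, 10 or 50 μM for 15 min. ATP or ADP acylphosphate probe was then added (5 μM final) for 10 min, and reactions were stopped with urea. Up to four fragment ions per kinase probe-peptide were quantified by targeted MS. % inhibition was taken relative to untreated lysate. Run in duplicate.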
# Chain of Phosphatidylinositol 3-kinase catalytic subunit type 3 (Q8NEB9 whole entry, the tested form may be a part): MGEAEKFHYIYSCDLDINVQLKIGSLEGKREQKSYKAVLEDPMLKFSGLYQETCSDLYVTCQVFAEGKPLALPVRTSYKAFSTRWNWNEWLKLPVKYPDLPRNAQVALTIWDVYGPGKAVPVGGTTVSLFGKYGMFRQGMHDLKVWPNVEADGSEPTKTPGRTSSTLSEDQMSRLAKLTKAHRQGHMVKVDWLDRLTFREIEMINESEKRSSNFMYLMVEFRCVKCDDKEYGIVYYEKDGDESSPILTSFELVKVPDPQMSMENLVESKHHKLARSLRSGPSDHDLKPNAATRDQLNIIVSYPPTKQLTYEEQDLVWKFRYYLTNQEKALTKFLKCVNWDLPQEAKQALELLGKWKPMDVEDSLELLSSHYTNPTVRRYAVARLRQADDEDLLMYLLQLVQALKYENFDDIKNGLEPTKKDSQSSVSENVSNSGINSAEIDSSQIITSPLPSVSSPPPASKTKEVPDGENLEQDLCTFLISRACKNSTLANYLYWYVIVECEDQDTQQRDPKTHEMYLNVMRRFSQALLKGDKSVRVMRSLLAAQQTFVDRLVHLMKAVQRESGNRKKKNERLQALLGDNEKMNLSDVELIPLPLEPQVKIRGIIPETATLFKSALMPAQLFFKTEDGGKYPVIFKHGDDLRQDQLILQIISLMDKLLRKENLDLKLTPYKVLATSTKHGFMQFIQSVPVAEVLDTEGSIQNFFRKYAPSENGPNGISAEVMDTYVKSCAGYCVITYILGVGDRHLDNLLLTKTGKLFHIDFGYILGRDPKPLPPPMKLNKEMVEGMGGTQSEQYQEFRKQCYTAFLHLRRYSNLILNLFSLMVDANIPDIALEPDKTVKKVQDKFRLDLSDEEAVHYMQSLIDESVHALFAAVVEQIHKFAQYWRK
# Chain of Dual specificity mitogen-activated protein kinase kinase 4 (P45985 whole entry): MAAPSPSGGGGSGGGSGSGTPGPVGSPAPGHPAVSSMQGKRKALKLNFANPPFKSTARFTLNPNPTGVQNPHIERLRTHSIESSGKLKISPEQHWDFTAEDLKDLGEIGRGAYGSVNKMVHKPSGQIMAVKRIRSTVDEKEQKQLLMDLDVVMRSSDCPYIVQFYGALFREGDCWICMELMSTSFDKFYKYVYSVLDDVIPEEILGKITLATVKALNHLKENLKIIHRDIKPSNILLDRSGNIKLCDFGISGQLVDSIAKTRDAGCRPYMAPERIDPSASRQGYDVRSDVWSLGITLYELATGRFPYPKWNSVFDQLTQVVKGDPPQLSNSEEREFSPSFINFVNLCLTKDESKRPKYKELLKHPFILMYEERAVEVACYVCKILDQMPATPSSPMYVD
# Chain of Tyrosine-protein kinase ABL1 (Homo sapiens), P00519 [F317I] (P00519 whole entry F317I): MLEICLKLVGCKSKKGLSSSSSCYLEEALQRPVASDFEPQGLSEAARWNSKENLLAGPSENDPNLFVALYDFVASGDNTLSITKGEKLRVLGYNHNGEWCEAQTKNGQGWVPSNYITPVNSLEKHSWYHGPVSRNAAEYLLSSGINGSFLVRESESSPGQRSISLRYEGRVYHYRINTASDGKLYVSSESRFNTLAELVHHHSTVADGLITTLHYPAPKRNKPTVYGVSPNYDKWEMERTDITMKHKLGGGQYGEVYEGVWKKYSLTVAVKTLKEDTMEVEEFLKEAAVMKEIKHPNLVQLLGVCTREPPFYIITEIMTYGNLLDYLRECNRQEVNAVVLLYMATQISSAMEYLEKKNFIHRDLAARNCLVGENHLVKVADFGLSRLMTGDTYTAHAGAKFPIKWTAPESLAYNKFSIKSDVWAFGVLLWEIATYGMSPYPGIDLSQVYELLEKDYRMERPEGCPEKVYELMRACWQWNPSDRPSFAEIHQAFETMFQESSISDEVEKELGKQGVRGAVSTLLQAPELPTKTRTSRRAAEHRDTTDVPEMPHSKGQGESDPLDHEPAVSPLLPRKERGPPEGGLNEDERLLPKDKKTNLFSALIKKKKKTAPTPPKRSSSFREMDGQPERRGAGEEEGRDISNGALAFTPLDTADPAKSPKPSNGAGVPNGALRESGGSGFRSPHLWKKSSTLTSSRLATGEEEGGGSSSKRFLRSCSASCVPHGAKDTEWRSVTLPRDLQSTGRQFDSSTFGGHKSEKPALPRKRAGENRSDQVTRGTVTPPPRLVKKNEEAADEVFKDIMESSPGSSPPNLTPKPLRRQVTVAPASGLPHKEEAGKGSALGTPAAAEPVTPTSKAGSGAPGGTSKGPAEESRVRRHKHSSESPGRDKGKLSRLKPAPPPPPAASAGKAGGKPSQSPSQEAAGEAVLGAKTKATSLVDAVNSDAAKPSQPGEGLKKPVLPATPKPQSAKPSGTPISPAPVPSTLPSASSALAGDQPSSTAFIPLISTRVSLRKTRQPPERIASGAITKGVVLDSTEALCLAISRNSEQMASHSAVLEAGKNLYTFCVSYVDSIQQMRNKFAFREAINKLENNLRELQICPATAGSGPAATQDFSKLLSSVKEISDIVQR
# Chain of Macrophage-stimulating protein receptor (Q04912 25-304 limits assumed): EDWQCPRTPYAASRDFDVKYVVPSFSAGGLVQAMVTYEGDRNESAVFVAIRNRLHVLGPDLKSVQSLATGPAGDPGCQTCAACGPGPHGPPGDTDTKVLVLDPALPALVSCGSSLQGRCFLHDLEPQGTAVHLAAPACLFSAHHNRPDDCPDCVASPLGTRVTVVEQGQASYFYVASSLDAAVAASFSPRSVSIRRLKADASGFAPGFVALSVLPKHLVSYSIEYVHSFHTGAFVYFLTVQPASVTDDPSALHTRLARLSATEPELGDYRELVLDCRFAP
# Chain of Macrophage-stimulating protein receptor (Q04912 310-1400 limits assumed): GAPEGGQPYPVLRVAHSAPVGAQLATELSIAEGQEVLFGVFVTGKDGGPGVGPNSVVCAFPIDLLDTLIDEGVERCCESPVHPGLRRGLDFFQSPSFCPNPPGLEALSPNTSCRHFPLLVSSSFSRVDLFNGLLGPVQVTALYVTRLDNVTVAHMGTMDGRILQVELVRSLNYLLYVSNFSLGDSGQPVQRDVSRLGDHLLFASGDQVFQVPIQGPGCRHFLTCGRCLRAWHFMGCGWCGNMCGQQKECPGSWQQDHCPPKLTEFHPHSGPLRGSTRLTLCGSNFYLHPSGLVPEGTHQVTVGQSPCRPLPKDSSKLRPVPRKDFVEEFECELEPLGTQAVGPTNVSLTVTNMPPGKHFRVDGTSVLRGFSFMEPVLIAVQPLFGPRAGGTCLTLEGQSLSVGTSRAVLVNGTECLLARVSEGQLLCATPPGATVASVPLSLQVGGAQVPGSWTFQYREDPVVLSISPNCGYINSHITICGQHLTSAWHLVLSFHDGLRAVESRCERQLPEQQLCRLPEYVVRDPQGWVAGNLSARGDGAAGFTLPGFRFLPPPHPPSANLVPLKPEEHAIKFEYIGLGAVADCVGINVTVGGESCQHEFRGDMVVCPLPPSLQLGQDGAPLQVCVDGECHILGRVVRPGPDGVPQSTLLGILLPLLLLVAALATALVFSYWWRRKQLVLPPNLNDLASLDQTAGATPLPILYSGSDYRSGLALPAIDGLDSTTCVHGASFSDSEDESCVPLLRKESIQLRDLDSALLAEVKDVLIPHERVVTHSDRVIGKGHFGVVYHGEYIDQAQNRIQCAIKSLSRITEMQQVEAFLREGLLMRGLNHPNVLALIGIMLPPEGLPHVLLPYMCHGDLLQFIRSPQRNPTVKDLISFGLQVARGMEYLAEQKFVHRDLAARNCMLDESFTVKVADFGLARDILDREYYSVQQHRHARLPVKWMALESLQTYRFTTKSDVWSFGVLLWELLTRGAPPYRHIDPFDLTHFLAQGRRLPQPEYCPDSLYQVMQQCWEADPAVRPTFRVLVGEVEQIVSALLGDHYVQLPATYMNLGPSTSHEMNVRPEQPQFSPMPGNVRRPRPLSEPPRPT
# Chain of Serine/threonine-protein kinase MARK2 (Q7KZI7 whole entry): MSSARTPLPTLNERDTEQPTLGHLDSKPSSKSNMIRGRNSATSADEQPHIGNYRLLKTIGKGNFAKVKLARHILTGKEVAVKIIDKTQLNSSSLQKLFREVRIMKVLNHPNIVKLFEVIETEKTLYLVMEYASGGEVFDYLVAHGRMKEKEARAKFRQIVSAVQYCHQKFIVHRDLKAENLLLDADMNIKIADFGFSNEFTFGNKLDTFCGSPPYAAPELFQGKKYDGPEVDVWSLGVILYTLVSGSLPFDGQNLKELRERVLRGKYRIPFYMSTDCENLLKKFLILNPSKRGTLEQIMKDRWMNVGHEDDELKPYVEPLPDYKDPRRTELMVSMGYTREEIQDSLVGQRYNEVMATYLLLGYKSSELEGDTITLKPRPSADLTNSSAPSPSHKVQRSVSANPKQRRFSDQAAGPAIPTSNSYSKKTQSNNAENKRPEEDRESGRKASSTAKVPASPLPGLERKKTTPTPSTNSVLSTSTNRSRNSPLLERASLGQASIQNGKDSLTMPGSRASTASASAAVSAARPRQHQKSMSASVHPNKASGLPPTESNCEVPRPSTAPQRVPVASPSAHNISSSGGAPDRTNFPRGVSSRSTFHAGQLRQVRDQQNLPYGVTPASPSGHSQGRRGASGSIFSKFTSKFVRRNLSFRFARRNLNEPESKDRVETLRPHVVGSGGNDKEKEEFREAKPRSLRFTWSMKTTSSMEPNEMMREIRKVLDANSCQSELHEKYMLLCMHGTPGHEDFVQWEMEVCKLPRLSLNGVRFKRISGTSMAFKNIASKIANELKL
# Chain of Serine/threonine-protein kinase 38 (Q15208 2-465 limits assumed): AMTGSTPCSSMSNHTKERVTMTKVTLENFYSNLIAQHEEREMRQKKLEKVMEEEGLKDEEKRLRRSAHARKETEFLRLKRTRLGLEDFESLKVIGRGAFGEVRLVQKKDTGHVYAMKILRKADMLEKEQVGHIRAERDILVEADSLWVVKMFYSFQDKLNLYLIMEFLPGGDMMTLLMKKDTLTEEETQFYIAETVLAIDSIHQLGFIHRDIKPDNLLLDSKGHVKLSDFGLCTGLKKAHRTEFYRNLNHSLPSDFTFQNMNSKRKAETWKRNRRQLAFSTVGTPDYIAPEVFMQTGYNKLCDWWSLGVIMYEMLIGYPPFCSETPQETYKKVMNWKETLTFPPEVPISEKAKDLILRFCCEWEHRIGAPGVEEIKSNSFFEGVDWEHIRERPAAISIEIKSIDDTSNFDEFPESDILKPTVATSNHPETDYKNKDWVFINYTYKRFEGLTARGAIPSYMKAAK
smiles,measurement,setting,value
CCOc1cc(N2CCC(O)CC2)ccc1Nc1ncc2c(n1)N(C)c1ccccc1C(=O)N2C,inhibition,[1],-0.4%
same,IC50,[2],> 50 µM
same,inhibition,[3],-3.2%
same,inhibition,[4],19.4%
same,inhibition,[5],24%
same,inhibition at 50 µM,[6],10%
same,IC50,[7],> 50 µM
same,IC50,[8],> 50 µM
same,inhibition,[9],7.2%
same,Activity,Lewis lung carcinoma,Active
same,Activity,[10],30%
same,inhibition,[11],-4.3%
same,inhibition,[12],7.7%
same,inhibition,Activated CDC42 kinase 1,37%

# Reference: ChEMBL document CHEMBL5661979, “Pharmacological inhibition of BMK1 suppresses tumor growth through promyelocytic leukemia protein” (Cancer Cell, 2010)
